Assay results taken from ChEMBL document CHEMBL1134348, “Novel glucocorticoid antedrugs possessing a 17beta-(gamma-lactone) ring” (J Med Chem, 2001).

Key:
Glucocorticoid receptor = target: T1, Glucocorticoid receptor (Homo sapiens, UniProt P04150); experiment: Affinity for human glucocorticoid receptor
T1 sequence (P04150 whole entry): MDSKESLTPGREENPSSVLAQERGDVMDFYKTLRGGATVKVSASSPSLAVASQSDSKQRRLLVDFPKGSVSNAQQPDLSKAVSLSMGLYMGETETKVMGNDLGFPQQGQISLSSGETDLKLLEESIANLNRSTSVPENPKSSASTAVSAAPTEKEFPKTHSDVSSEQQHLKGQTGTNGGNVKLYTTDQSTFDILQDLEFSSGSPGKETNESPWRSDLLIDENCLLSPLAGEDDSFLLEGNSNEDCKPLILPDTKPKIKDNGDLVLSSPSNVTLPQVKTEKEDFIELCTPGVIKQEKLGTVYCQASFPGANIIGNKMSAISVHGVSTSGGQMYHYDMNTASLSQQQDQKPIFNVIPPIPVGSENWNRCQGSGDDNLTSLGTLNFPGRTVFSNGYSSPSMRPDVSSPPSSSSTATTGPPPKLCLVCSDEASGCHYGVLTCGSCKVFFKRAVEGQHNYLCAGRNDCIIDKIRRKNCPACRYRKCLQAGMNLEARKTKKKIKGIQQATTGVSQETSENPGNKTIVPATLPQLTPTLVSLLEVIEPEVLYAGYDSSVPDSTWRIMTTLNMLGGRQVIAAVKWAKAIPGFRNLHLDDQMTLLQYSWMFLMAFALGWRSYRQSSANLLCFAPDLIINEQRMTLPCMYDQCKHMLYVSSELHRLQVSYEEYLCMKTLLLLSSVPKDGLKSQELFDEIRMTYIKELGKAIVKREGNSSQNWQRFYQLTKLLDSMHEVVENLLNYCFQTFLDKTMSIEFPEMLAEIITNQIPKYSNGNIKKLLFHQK

Homo sapiens [1] = species: Homo sapiens; experiment: (§1) % stability in human plasma after 10 minutes.; type: ADME, organism-based; details: 10 min
In short: (§2)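 Pooled heparinized plasma from 4 volunteers was incubated at 37 °C with test compound at a final concentration of 30 ug/mL, with DMSO-only controls. The reaction was stopped with 2 M citric acid at 10 and 60 min, with a zero-time sample. Supernatants were analysed by reversed-phase HPLC at 240 nm against an internal standard, in duplicate, and reported as % compound remaining.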

[2] = % stability in krebs buffer after 60 minutes.; type: physicochemical; details: for remaining at 1 h: Krebs buffer, read-out: Stability
In short: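 Test compound, at a final concentration of 30 ug/mL, was spiked into Krebs buffer at 37 °C for 60 min, then quenched with 2 M citric acid. Supernatant was analysed by reversed-phase HPLC with UV detection at 240 nm and an internal standard, in duplicate. The read-out was % compound remaining.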

Homo sapiens [3] = species: Homo sapiens; experiment: (§3) % stability in human plasma after 60 minutes.; type: ADME, organism-based; details: 1 h; in short: as §2
[4] = half life in human plasma.; type: ADME, organism-based
In short: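 Pooled heparinised plasma from 4 volunteers, stored at −20 °C; compound spiked to final 30 ug/mL at 37 °C. Half-life taken from additional time points in this incubation; reaction stopped with 2 M citric acid, samples frozen overnight and centrifuged. Supernatant analysed by reverse-phase HPLC with UV at 240 nm, internal standard dexamethasone or hydrocortisone; duplicates.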

[5] = as §1; type: ADME, organism-based; details: plasma, read-out: Stability; in short: as §2
Rattus norvegicus [6] = experiment: Inhibition of rat ear edema as percentage change in mean weight (71.65+/-2.81 mg) from control group of 72.25+/-2.24 mg at a 1.56 ug dose; type: functional
Rattus norvegicus [7] = experiment: Inhibition of rat ear edema as percentage change in mean weight (49.76+/-2.12 mg) from control group of 72.25+/-2.24 mg at 25.00 ug dose; type: functional
Rattus norvegicus [8] = experiment: Inhibition of rat ear edema as percentage change in mean weight (46.46+/-2.86 mg) from control group of 72.25+/-2.24 mg at 100 ug dose; type: functional
Rattus norvegicus [9] = experiment: Inhibition of rat ear edema as percentage change in mean weight (54.84 +/- 2.18 mg) from control group of 72.25+/-2.24 mg at 10.00 ug dose; type: functional
[10] = as §3; type: ADME, organism-based; details: plasma, read-out: Stability; in short: as §2
Rattus norvegicus [11] = experiment: Inhibition of rat ear edema as percentage change in mean weight (55.94 +/- 3.31 mg) from control group of 72.25+/-2.24 mg at 6.25 ug dose; type: functional
Rattus norvegicus [12] = experiment: Inhibition of rat ear edema as percentage change in mean weight (47.85+/-1.09 mg) from control group of 55.67+/-1.22 mg at 6.25 ug dose
Rattus norvegicus [13] = experiment: Inhibition of rat ear edema as percentage change in mean weight (47.21+/-1.28 mg) from control group of 55.67+/-1.22 mg at 25.00 ug dose
Rattus norvegicus [14] = experiment: Inhibition of rat ear edema as percentage change in mean weight (58.02+/-1.46 mg) from control group of 55.67+/-1.22 mg at 1.56 ug dose
Rattus norvegicus [15] = experiment: Inhibition of rat ear edema as percentage change in mean weight (43.03+/-1.19 mg) from control group of 55.67+/-1.22 mg at 100.00 ug dose

Row | SMILES | IC50 (Glucocorticoid receptor) [nM] | remaining at 10 min [5] [%] | remaining at 1 h [2] [%] | remaining at 1 h [10] [%] | further results
1 | CC1(C)O[C@@H]2CC3C4C[C@H](F)C5=CC(=O)C=C[C@]5(C)[C@@]4(F)[C@@H](O)C[C@]3(C)[C@]2(SC(CCO)C(=O)O)O1 (stereo partly specified) | 289 | – | – | – | –
2 | CCC[C@@H]1O[C@@H]2CC3C4C[C@H](F)C5=CC(=O)CC[C@]5(C)[C@@]4(F)[C@@H](O)C[C@]3(C)[C@]2(SC2COC(=O)C2)O1 (single isomer, unassigned; isomer A) | – | – | – | – | Stability (Homo sapiens [1]): 28%; Stability ([2]; buffer, 1 h): 99%; Stability (Homo sapiens [3]): 19%
3 | CC1(C)O[C@@H]2CC3C4C[C@H](F)C5=CC(=O)C=C[C@]5(C)[C@@]4(F)[C@@H](O)C[C@]3(C)[C@]2(CC2CCOC2=O)O1 (single isomer, unassigned; isomer A) | – | – | – | – | Stability (Homo sapiens [3]): 100%
4 | CCC[C@@H]1O[C@@H]2CC3C4C[C@H](F)C5=CC(=O)CC[C@]5(C)[C@@]4(F)[C@@H](O)C[C@]3(C)[C@]2(S[C@@H]2CCOC2=O)O1 (stereo partly specified) | 6.4 | 19 | 91 | 0 | half-life [4]: 5 min; Decrease (Rattus norvegicus [6]): 0.83%; Decrease (Rattus norvegicus [7]): 31.1%; Decrease (Rattus norvegicus [8]): 35.7%; Decrease (Rattus norvegicus [9]): 24.1%; Decrease (Rattus norvegicus [11]): 22.6%
5 | CC1(C)O[C@@H]2CC3C4C[C@H](F)C5=CC(=O)C=C[C@]5(C)[C@@]4(F)[C@@H](O)C[C@]3(C)[C@]2(CC2CCOC2=O)O1 (single isomer, unassigned; isomer B) | – | 100 | 100 | 99 | –
6 | CCC[C@@H]1O[C@@H]2CC3C4C[C@H](F)C5=CC(=O)CC[C@]5(C)[C@@]4(F)[C@@H](O)C[C@]3(C)[C@]2(S[C@H]2CCOC2=O)O1 (stereo partly specified) | – | 0 | 82 | 0 | –
7 | CC1(C)O[C@@H]2CC3C4C[C@H](F)C5=CC(=O)CC[C@]5(C)[C@@]4(F)[C@@H](O)C[C@]3(C)[C@]2(S[C@@H]2CCOC2=O)O1 (stereo partly specified) | – | 28 | 92 | 0 | –
8 | CCC[C@@H]1O[C@@H]2CC3C4C[C@H](F)C5=CC(=O)CC[C@]5(C)[C@@]4(F)[C@@H](O)C[C@]3(C)[C@]2(SCC2CCOC2=O)O1 (stereo partly specified) | – | 100 | 100 | 100 | half-life [4]: > 240 min
9 | CC1(C)O[C@@H]2CC3C4C[C@H](F)C5=CC(=O)C=C[C@]5(C)[C@@]4(F)[C@@H](O)C[C@]3(C)[C@]2(S[C@@H]2CCOC2=O)O1 (stereo partly specified) | 1.4 | 45 | 90 | 15 | Decrease (Rattus norvegicus [12]): 14%; Decrease (Rattus norvegicus [13]): 15.2%; Decrease (Rattus norvegicus [14]): 0%; Decrease (Rattus norvegicus [15]): 22.7%
